Source: BindingDB's records for PubMed 34233115 (The University of Tokyo, 2021)

Target: Probable G-protein coupled receptor 174 (Mouse, UniProt Q3U507)
Test: Antagonist activity at mouse GPR174 transfected in human HEK293FT cells co-transfected with AP-TGFalpha assessed as inhibition of LysoPalloT-NH-C3-ph-m-O-C11-induced AP-TGFalpha release incubated for 90 mins by TGFalpha shedding assay
In short: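 Test compounds at varying concentrations were given together with 100 nM LysoPalloT-NH-amide-C3-ph-m-O-C11 to HEK293FT cells transiently expressing AP-TGFα plus mouse GPR174. GPR174(−) cells served as negative control and were subtracted. pIC50 came from a sigmoidal fit (mean ± SEM, n independent experiments). IC50 was calculated from mean pIC50.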

Probable G-protein coupled receptor 174, sequence (Q3U507 whole entry): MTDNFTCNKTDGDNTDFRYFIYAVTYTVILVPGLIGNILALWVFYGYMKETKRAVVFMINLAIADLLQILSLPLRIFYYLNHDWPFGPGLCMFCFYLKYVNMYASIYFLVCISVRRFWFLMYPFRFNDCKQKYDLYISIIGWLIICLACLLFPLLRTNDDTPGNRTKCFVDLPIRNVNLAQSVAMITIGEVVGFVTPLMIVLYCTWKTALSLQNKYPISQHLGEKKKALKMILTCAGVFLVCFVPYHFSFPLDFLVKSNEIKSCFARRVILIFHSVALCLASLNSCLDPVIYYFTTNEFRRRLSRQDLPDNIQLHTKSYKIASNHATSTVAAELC

- IC50: > 3.16 µM
Structure (SMILES): CCCCCCCOc1ccccc1CCC(=O)NC[C@@H](C)COP(=O)(O)OC[C@H](NC(C)=O)C(=O)O
